In the library only some 2.3% were active in any assay of this set; here they are far more common.
TRPC6 act – activators of mouse TRPC6 channel; HEK293-TRPC6 membrane potential dye fluorescence; stronger effect = higher value; B-score at 10 µM; Q61143; hit rate 0.13% among 310,000;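 active means B-score of the integrated fluorescence ratio above library mean plus 3 SD, and starting fluorescence ratio within library mean plus 5 SD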;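 further: higher score means more depolarization so channel activation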
TRPC6 inhibitor – mouse TRPC6 channel inhibition. Q61143. AID 2553. B-score at 10 µM. HEK293-TRPC6, membrane potential dye, ACh-evoked depolarization; stronger effect = lower value. hit rate 1.1% among 310,000;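 active means B-score under library mean minus 3 SD, initial fluorescence not abnormally high, positive integrated signal ratio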;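 further: B-score derived from integrated fluorescence ratio over the kinetic read; more negative B-score means stronger inhibition of depolarization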
TRPC4 block – inhibitors of mouse TRPC4 channel; HEK293 TRPC4beta/mu-opioid, DAMGO-evoked Fluo4 calcium flux; stronger effect = lower value; Q9QUQ5; hit rate 0.39% among 300,000; B-score at 10 µM; AID 2247;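 active means B-score over 3 SD under the library average, no early fluorescence shift, positive overall ratio signal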
Target sequence (Q9QUQ5 whole entry, looked up): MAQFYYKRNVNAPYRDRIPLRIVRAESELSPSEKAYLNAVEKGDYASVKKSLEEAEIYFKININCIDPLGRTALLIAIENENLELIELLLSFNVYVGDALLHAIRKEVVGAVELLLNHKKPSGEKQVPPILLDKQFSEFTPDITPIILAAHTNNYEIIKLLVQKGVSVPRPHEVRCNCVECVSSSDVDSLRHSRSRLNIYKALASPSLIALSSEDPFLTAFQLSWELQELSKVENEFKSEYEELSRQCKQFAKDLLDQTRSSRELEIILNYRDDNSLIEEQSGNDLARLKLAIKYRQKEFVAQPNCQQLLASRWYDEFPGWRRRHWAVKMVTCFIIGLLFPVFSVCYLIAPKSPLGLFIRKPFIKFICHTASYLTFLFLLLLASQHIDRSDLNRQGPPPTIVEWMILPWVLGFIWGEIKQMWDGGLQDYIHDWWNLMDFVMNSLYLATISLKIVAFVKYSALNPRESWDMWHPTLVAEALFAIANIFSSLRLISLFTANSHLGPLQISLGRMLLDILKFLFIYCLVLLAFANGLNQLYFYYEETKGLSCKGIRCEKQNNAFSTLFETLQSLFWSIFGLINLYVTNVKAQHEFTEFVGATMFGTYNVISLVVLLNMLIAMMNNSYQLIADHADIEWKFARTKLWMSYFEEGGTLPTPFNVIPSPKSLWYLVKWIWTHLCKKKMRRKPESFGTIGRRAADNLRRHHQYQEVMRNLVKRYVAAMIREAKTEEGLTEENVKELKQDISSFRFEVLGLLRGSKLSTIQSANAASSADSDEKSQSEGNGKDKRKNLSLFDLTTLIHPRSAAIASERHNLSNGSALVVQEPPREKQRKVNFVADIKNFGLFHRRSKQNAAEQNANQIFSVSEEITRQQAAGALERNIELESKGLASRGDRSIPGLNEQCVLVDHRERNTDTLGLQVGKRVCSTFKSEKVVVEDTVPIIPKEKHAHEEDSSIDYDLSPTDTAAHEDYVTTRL
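Assay system: TRPC4beta/mu-opioid receptor HEK293 cell line; compound dosing: single concentration per test compound; detection: Fluo4 Ca2+ flux fluorescence; evaluation: per-well B score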
TRPC4 potent – allosteric potentiators of mouse TRPC4 channel | hit rate 0.42% among 310,000 | HEK293 TRPC4beta/mu-opioid, DAMGO EC20, Fluo-4 Ca2+ flux; stronger effect = higher value | B-score at 10 µM | Q9QUQ5;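 active means B-score of calcium response area above 5 SD of library B-scores, with initial fluorescence ratio within 5 SD of library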;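 further: B-score of integrated fluorescence ratio over time as area under calcium response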
TRPC4 agonist – opens the mouse TRPC4 cation channel | Q9QUQ5 | HEK293 TRPC4beta/mu-opioid, Fluo4 calcium fluorescence; stronger effect = higher value | B-score at 10 µM | hit rate 0.49% among 310,000 | AID 2237;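 active means B-score above 5 SD of library B-scores, and initial fluorescence ratio not above library mean plus 5 SD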;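 further: positive B-score marks a calcium rise read as TRPC4 activation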
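Assay system: HEK293 stable line with TRPC4beta plus mu-opioid receptor; schedule: 45 min room-temperature Fluo4 loading, 110 s read; technique: kinetic Fluo4 calcium fluorescence; evaluation: integrated baseline-normalised fluorescence ratio, converted to per-well B score; controls: buffer (low) and maximal DAMGO (high)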
TRPC4 spec 2 – second selectivity test of TRPC6 inhibitors: effect on mouse TRPC4 | hit rate 42% among 920 | inhibition, % at 10 µM | shares compounds with TRPC6 inhibitor | HEK293 TRPC4/MOR, membrane potential dye fluorescence; channel activated by saturating DAMGO dose;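 active means compounds whose fluorescence signal differed from control wells by over 3 SD, either direction, in both duplicate plates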
TRPC4 spec – tests whether TRPC6 inhibitors also affect mouse TRPC4 | shares compounds with TRPC6 inhibitor | HEK293 TRPC4/mu-opioid, membrane potential fluorescence | activity change, negative = inhibition, % at 10 µM | hit rate 61% among 920 | AID 2777;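 active means rise or fall in signal beyond 3 SD of buffer-only wells in both replicate plates, either sign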;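 further: integrated kinetic ratio of fluorescence range over baseline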
HEK293 MPD ctr 2-1 – second counter-screen for TRPC6 inhibitors: parental HEK293 cells; shares compounds with TRPC6 inhibitor; parental HEK293 membrane potential dye fluorescence; maximal acetylcholine challenge after compound addition; signal change vs control, % at 10 µM; hit rate 31% among 920; AID 2779;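 active means membrane potential signal moving either way by over 3 SD of the maximum-effect control, in both duplicate plates, meaning non-specific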
HEK293 MPD ctr-1 – checks TRPC6 inhibitor effects in parental HEK293 cells | parental HEK293 membrane potential dye fluorescence | shares compounds with TRPC6 inhibitor | hit rate 60% among 920 | membrane potential signal change, % at 10 µM;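 active means membrane potential signal shifting up or down by more than 3 SD of buffer-only wells, on both duplicate plates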
HEK293 MPD ctr-2 – checks TRPC6 modulator effects in parental HEK293 cells; membrane potential signal change, % at 10 µM; AID 488924; hit rate 51% among 2,400; shares compounds with TRPC6 inhibitor; membrane potential dye fluorescence;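 active means membrane potential signal moves up or down beyond 5 SD from buffer-only wells, on both duplicate plates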
HEK293 MPD ctr 2-2 – second check of TRPC6 modulator effects in parental HEK293 cells; shares compounds with TRPC6 inhibitor; membrane potential dye fluorescence; after compound, maximal acetylcholine stimulation; inhibition, % at 10 µM; hit rate 14% among 2,400; AID 488926;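 active means membrane potential signal drops by more than 5 SD from the mean control signal, in both duplicate plates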;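 further: plate controls were acetylcholine ECmax control wells for no effect and buffer only wells for full effect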
TRPC4/MOR mod – selectivity of TRPC6 modulators against mouse TRPC4 | shares compounds with TRPC6 inhibitor | HEK293 TRPC4/mu-opioid, membrane potential fluorescence | percent change from control (negative = decrease, positive = increase), % at 10 µM | hit rate 69% among 2,400;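 active means membrane potential signal moved up or down beyond 5 SD of buffer control wells, in both duplicate plates, actives on both sides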;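 further: plate controls were assay buffer wells for no effect and DAMGO maximal-effect wells for full effect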
TRPC4 ctr inh 2 – second selectivity test of TRPC6 modulators against mouse TRPC4. shares compounds with TRPC6 inhibitor. HEK293 TRPC4/mu-opioid, membrane potential dye fluorescence; stimulated with maximal-effect DAMGO. inhibition, % at 10 µM. hit rate 55% among 2,400. AID 488928;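 active means drop in membrane potential signal beyond 5 SD of the control wells in both duplicate plates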;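 further: TRPC4 counter screen for TRPC6 hits run under conditions tuned for TRPC6 not TRPC4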
TRPC6 block conf – confirmation of mouse TRPC6 inhibitors; AID 488960; hit rate 43% among 3,300; shares compounds with TRPC6 inhibitor; HEK293-TRPC6, membrane potential dye, ACh-evoked depolarization; inhibition, % at 10 µM;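 active means fluorescence ratio falls more than 5 SD below the full-stimulation control mean, in both duplicate runs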;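 further: integrated fluorescence ratio of peak minus minimum over baseline after agonist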
TRPC6 act conf – mouse TRPC6 activator confirmation; shares compounds with TRPC6 inhibitor; HEK293-TRPC6 membrane potential dye fluorescence, FDSS; activation, % at 10 µM; hit rate 11% among 2,800; AID 488961;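 active means ratio signal rise beyond 5 SD above unstimulated control wells' mean, seen in both duplicate runs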;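 further: plate controls were buffer EC0 wells for no effect and acetylcholine ECmax response for full effect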
* hit, by the source's call; i = inactive; x = no result given; + = active, no number.

SMILES | TRPC6 act | TRPC6 inhibitor | TRPC4 block | TRPC4 potent | TRPC4 agonist | HEK293 MPD ctr-2 | HEK293 MPD ctr 2-2 | TRPC4/MOR mod | TRPC4 ctr inh 2 | TRPC6 block conf | TRPC6 act conf | others
c1ccc(NC2=NCCN2CCC2CCCCC2)cc1 | i | i | i | i | i | x | x | x | x | x | x
O=C(CC1C(=O)N(c2ccccc2)C(=O)N1C1CCCCC1)Nc1ccccc1 (stereo not given) | i | i | i | i | i | x | x | x | x | x | x
CCOC(=O)N1CCC(N2Cc3cccc(C(=O)N4CCN(c5cccc(Cl)c5)CC4)c3C2=O)CC1 | i | -6.3* | i | i | i | 100%* | i | 22%* | i | 42%* | x
O=C(O)c1cccc(NC(=O)c2ccc3c(c2)C(=O)N(C2CCCCC2)C3=O)c1 | i | i | i | i | i | x | x | x | x | x | x
COC(=O)C(NNc1ccccc1C)(NC(=O)c1ccc(F)cc1)C(F)(F)F (stereo not given) | i | i | i | i | i | x | x | x | x | x | x
C=CCOc1ccc2c(OC)c3ccoc3nc2c1OC | 16* | -11* | i | i | i | i | i | 18%* | i | 52%* | 86%*
CC(=O)Nc1sc(/C(C#N)=C/c2ccc(Cl)c(Cl)c2)nc1-c1ccc(C)cc1 | 13* | i | i | i | i | 254%* | i | 46%* | i | i | 76%*
COc1cccc(CC2(CO)CCCN(Cc3ccc(-c4ccco4)cc3)C2)c1 (stereo not given) | i | i | i | i | i | x | x | x | x | x | x
CCCCC[n+]1cccc2c3ccccc3ccc21 | i | -9.2* | i | i | i | -238%* | i | -39%* | 66%* | 58%* | i
CCCCS(=O)CC(COCc1ccccc1)OC(=O)CSc1nc(C)cc(C)n1 (stereo not given) | i | i | i | i | i | x | x | x | x | x | x
CCCCN1C(=O)/C(=C/C=C2\Oc3ccccc3N2CC)SC1=S | 35* | i | i | i | i | 338%* | i | 99%* | i | i | i
CCCCN(CCCC)CC(O)CN(c1cc([N+](=O)[O-])ccc1OC)S(=O)(=O)c1ccccc1 (stereo not given) | i | -10* | i | i | i | x | x | x | x | 67%* | i | TRPC4 spec 2=28%*;TRPC4 spec=i;HEK293 MPD ctr 2-1=i;HEK293 MPD ctr-1=0.2%*
Cc1ccccc1-c1nc(-c2ccc(NC(=O)c3cccs3)cc2)no1 | i | -7.1* | i | i | i | x | x | x | x | i | i | TRPC4 spec 2=i;TRPC4 spec=i;HEK293 MPD ctr 2-1=i;HEK293 MPD ctr-1=i
CCCCCCn1c(=O)[nH]c2c(c1=O)CCC2 | i | i | i | i | i | x | x | x | x | x | x
N=c1n(Cc2ccccc2)c2ccccc2n1CC(O)c1ccccc1 (stereo not given) | i | -7.8* | i | i | i | x | x | x | x | i | i | TRPC4 spec 2=28%*;TRPC4 spec=27%*;HEK293 MPD ctr 2-1=i;HEK293 MPD ctr-1=10%*
S=C(c1cn(Cc2ccc(Br)cc2)c2ccccc12)N1CCOCC1 | i | i | i | i | i | x | x | x | x | x | x
Cc1[nH]nc(-c2ccc(O)cc2O)c1-c1ccc(Cl)cc1 | i | -5.8* | -7* | i | i | -79%* | i | -22%* | 80%* | i | i
COc1ccc(C(=O)C2CCCN(Cc3cccn3-c3ccc(Cl)cn3)C2)c(OC)c1 (stereo not given) | i | -5.8* | i | i | i | 134%* | i | 14%* | 89%* | 53%* | x
c1cc2c3c(cccc3c1)C(N1CCOCC1)=N2 | i | -6.8* | i | i | i | -198%* | i | -129%* | 84%* | 52%* | i
C/C(=N\Nc1nc2ccccc2[nH]1)c1ccc2c(c1)OCCO2 | i | -7.2* | i | i | i | x | x | x | x | 67%* | i | TRPC4 spec 2=41%*;TRPC4 spec=-24%*;HEK293 MPD ctr 2-1=i;HEK293 MPD ctr-1=-263%*
CCOC(=O)CSc1nc2ccsc2c(=O)n1C1CCN(C(=O)OCC)CC1 | 15* | -6.8* | i | i | i | 133%* | i | 34%* | i | i | 60%*
O=C1OCC2=C1C(c1ccc(F)cc1)CC(=O)N2c1ccccc1 (stereo not given) | i | i | i | i | i | x | x | x | x | x | x
CCSc1nc(-c2ccccc2)c(C#N)c(=O)[nH]1 | i | i | i | i | i | x | x | x | x | x | x
CC(=O)N1CCC(C(=O)NCCOc2ccc(C)cc2)CC1 | i | i | i | i | i | x | x | x | x | x | x
C=CCc1cc(Cl)ccc1OCCCNC(C)C | i | i | i | i | i | x | x | x | x | x | x
SMILES | TRPC6 act | TRPC6 inhibitor | TRPC4 block | TRPC4 potent | TRPC4 agonist | HEK293 MPD ctr-2 | HEK293 MPD ctr 2-2 | TRPC4/MOR mod | TRPC4 ctr inh 2 | TRPC6 block conf | TRPC6 act conf | others
O=C(NC1CCCC1)c1ccc(CS(=O)(=O)c2ccc(Br)cc2)o1 | i | i | i | i | i | x | x | x | x | x | x
N=c1c(C(=O)NC2CCCC2)cc2c(=O)n3ccccc3nc2n1Cc1ccccc1 | i | -5.2* | i | i | i | -170%* | i | -34%* | 48%* | i | i
Cc1[nH]c(=O)[nH]c(=O)c1S(=O)(=O)Nc1ccc(F)cc1Cl | i | i | i | i | i | x | x | x | x | x | x
O=C(O)c1ccc(Cl)c(S(=O)(=O)Nc2ccc(OCc3ccccc3)cc2)c1 | i | i | i | i | i | x | x | x | x | x | x
O=C1NC(=Nc2ccccc2Cl)S/C1=C\c1cc([N+](=O)[O-])ccc1O | 34* | i | i | i | 82* | + | i | 380%* | 65%* | i | 658%*
c1ccc(-c2nc(NCCCn3ccnc3)c3ccccc3n2)cc1 | i | -5.2* | i | i | i | -220%* | i | -50%* | 72%* | 61%* | i
